Test results from ChEMBL document CHEMBL3600374, “Dual inhibitors of the dengue and West Nile virus NS2B-NS3 proteases: Synthesis, biological evaluation and docking studies of novel peptide-hybrids” (Bioorg Med Chem, 2015).
pIC50, pKi: −log10 of the molar value. Active and inactive are the calls of the source. The calls are words filed in the database; no cut-off is given here.

What was measured:
[1] = molecular target: Genome polyprotein (West Nile virus) (UniProt P06935); assay: Inhibition of WNV NS2B-NS3 protease expressed in Escherichia coli BL21 lambda (DE3) cells using Abz-Gly-Leu-Lys-Arg-Gly-Gly-3-(NO2)Tyr as substrate at 50 uM preincubated for 15 mins followed by substrate addition measured for 15 mins by FRET assay relative to control
Chain of Genome polyprotein (West Nile virus) (P06935 whole entry): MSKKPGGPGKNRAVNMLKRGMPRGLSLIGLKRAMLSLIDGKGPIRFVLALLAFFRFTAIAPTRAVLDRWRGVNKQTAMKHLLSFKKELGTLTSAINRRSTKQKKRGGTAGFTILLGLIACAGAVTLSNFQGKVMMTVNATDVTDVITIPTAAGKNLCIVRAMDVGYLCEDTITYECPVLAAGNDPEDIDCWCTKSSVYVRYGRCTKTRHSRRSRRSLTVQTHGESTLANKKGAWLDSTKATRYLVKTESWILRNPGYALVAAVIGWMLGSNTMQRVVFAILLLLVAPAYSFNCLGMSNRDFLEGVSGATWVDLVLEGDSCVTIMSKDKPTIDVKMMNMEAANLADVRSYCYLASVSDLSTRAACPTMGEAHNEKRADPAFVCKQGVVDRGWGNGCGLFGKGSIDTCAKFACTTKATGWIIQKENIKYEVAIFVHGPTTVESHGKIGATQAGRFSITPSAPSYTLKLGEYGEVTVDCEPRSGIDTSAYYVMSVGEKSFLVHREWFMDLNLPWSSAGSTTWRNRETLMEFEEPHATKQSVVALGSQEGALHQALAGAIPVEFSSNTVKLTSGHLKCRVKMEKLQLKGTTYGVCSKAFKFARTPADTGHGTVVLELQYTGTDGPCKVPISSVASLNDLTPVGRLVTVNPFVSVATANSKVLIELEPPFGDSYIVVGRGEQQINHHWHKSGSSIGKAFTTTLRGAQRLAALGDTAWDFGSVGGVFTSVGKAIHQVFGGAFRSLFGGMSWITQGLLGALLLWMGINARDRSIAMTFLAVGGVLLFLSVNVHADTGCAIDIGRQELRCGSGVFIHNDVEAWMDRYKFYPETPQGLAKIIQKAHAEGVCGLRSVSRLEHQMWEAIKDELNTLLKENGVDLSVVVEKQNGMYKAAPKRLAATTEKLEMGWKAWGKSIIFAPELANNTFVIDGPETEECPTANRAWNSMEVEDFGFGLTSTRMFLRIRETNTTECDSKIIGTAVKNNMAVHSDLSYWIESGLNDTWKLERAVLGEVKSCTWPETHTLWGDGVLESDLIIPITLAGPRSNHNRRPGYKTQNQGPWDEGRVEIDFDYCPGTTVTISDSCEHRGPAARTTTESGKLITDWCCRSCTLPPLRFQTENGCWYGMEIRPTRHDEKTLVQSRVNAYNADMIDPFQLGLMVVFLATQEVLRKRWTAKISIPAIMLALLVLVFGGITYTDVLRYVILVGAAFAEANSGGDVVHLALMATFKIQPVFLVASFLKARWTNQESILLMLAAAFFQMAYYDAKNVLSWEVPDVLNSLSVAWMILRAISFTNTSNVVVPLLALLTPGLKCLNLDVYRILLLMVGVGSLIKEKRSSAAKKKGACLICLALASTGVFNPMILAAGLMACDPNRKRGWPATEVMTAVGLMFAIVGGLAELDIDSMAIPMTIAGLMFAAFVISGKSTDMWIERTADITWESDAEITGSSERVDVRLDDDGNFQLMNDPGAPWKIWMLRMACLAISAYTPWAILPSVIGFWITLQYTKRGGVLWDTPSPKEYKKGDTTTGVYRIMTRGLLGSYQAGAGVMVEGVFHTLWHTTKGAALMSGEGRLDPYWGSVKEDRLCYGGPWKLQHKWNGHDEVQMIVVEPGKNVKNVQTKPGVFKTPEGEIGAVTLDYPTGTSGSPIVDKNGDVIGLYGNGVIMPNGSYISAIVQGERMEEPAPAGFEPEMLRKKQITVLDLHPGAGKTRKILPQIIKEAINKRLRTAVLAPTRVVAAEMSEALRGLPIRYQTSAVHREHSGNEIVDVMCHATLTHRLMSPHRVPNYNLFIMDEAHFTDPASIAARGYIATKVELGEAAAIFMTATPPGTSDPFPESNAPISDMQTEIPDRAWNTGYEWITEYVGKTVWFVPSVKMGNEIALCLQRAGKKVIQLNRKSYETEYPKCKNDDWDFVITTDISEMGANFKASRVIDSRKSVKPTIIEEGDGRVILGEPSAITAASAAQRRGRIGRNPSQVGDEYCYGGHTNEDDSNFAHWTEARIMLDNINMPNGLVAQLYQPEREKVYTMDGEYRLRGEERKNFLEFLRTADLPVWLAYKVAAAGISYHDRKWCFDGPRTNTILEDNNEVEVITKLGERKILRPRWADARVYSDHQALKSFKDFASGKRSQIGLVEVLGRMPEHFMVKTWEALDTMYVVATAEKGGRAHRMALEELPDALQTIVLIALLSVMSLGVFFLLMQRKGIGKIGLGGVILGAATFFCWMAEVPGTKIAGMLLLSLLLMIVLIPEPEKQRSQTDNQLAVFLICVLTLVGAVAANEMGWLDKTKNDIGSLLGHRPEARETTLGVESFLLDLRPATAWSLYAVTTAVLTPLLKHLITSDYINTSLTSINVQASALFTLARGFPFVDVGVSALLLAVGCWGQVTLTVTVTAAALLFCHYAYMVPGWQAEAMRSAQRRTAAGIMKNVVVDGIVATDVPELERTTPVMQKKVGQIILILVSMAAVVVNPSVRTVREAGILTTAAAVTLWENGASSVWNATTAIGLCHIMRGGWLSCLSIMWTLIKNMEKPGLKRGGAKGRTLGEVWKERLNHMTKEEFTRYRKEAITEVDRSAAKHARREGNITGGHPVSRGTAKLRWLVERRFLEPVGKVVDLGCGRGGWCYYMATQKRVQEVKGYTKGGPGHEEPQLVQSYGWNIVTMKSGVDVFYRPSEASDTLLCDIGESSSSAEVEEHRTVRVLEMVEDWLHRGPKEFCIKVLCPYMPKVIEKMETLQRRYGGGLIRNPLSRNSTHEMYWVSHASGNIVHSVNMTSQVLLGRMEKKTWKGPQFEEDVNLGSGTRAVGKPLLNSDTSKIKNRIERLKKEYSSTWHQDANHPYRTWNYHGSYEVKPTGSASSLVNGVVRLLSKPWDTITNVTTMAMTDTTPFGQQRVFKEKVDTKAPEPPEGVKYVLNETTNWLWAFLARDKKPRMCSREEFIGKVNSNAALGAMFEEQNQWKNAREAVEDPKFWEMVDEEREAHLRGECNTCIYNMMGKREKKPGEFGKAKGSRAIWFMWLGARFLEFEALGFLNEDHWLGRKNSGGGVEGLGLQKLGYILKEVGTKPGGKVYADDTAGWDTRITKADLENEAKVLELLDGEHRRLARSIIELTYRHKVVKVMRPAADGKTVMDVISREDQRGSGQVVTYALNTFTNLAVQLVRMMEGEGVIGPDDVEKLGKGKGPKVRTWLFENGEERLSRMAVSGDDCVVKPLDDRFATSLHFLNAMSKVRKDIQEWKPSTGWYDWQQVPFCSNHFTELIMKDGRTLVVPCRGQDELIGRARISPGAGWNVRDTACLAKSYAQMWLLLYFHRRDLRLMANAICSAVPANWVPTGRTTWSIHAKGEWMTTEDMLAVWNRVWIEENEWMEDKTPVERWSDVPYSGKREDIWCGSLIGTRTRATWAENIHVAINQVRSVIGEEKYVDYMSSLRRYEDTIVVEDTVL

[2] = Inhibition of DENV serotype 2 NS2B-NS3 protease expressed in Escherichia coli BL21 lambda (DE3) cells using Abz-Nle-Lys-Arg-Arg-Ser-3-(NO2)Tyr as substrate preincubated for 15 mins followed by substrate addition measured for 15 mins by FRET assay; design: species or system dengue virus type 2
Method in brief: (§1)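 IC50 by FRET assay at substrate 50 μM; DENV protease at 100 nM, WNV protease at 150 nM. Measured in triplicate.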

Genome polyprotein [3] = molecular target: T1, Genome polyprotein (West Nile virus, UniProt P06935); assay: Inhibition of WNV NS2B-NS3 protease expressed in Escherichia coli BL21 lambda (DE3) cells using Abz-Gly-Leu-Lys-Arg-Gly-Gly-3-(NO2)Tyr as substrate preincubated for 15 mins followed by substrate addition measured for 15 mins by FRET assay; method in brief: as §1
T1 sequence (P06935 1371-1501 limits assumed): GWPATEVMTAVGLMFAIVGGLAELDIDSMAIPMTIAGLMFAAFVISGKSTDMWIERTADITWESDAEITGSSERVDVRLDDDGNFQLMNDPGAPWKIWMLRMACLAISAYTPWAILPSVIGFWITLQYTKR
T1 sequence (P06935 1502-2120 limits assumed): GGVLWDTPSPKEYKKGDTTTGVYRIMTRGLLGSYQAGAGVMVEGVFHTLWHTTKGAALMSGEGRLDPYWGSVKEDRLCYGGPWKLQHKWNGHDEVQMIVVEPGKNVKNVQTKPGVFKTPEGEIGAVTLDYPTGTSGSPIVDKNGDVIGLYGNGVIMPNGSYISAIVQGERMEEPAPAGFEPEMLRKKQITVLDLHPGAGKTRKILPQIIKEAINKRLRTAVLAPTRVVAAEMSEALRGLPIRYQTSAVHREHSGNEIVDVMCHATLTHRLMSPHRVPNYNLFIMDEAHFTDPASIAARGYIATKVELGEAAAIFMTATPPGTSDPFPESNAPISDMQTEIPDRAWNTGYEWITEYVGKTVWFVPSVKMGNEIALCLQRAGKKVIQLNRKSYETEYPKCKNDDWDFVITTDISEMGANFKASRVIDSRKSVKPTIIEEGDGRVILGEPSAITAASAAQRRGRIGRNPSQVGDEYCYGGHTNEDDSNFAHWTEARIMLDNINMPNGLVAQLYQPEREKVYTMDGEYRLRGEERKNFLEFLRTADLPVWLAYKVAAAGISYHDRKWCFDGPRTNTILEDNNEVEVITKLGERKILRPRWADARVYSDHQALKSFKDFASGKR

Genome polyprotein [4] = molecular target: T1, Genome polyprotein; assay: Inhibition of WNV NS2B-NS3 protease expressed in Escherichia coli BL21 lambda (DE3) cells using Abz-Gly-Leu-Lys-Arg-Gly-Gly-3-(NO2)Tyr as substrate preincubated for 15 mins followed by substrate addition measured for 15 mins by Dixon plot analysis
Method in brief: (§2)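 WNV protease, FRET read-out. Substrate at 50, 100, 150, 200 μM; inhibitor at 0, 0.5, 1, 2, 3, 4, 5, 6 μM; triplicates repeated three times, 12 outliers of 288 values excluded. Ki taken from the Cheng-Prusoff plot (Y-intercept of IC50 vs substrate) or the Dixon plot (mean of line intersections).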

[5] = molecular target: Prothrombin (Homo sapiens) (UniProt P00734); assay: Inhibition of thrombin (unknown origin) using Boc-Val-Pro-Arg-AMC as substrate at 25 uM preincubated for 15 mins followed by substrate addition measured for 10 mins by FRET assay relative to control
Genome polyprotein [6] = molecular target: T1, Genome polyprotein; assay: Competitive inhibition of WNV NS2B-NS3 protease expressed in Escherichia coli BL21 lambda (DE3) cells using Abz-Gly-Leu-Lys-Arg-Gly-Gly-3-(NO2)Tyr as substrate preincubated for 15 mins followed by substrate addition measured for 15 mins by Cheng-Prusoff plot analysis; method in brief: as §2
dengue virus type 2 [7] = assay: Inhibition of DENV serotype 2 NS2B-NS3 protease expressed in Escherichia coli BL21 lambda (DE3) cells using Abz-Nle-Lys-Arg-Arg-Ser-3-(NO2)Tyr as substrate at 50 uM preincubated for 15 mins followed by substrate addition measured for 15 mins by FRET assay relative to control
[8] = molecular target: Genome polyprotein (West Nile virus) (UniProt P06935); assay: Competitive inhibition of WNV NS2B-NS3 protease expressed in Escherichia coli BL21 lambda (DE3) cells using Abz-Gly-Leu-Lys-Arg-Gly-Gly-3-(NO2)Tyr as substrate at 0.5 to 6 uM preincubated for 15 mins followed by substrate addition measured for 15 mins by Cheng-Prusoff plot analysis; method in brief: as §2
dengue virus type 2 [9] = assay: Inhibition of DENV serotype 2 NS2B-NS3 protease expressed in Escherichia coli BL21 lambda (DE3) cells by HPLC-based assay
dengue virus type 2 [10] = assay: Binding affinity to DENV serotype 2 NS2B-NS3 protease expressed in Escherichia coli BL21 lambda (DE3) cells by fluorescence quenching assay in absence of DENV protease inhibitor aprotinin
Method in brief: (§3)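 DENV protease held at 1 μM, aprotinin at 10 μM, inhibitor at 0, 0.5, 1, 2, 5, 10, 20, 30, 40, 48 μM. Read-out is the intrinsic Trp50 fluorescence of the protease, measured with and without aprotinin. Readings with aprotinin corrected for aprotinin's own fluorescence.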

[11] = Competitive inhibition of DENV serotype 2 NS2B-NS3 protease expressed in Escherichia coli BL21 lambda (DE3) cells using Abz-Nle-Lys-Arg-Arg-Ser-3-(NO2)Tyr as substrate preincubated for 15 mins followed by substrate addition measured for 15 mins by Cheng-Prusoff plot analysis; design: species or system dengue virus type 2
Method in brief: (§4)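 DENV serotype 2 protease, FRET read-out. Substrate at 50, 100, 150, 200 μM; inhibitor at 0, 0.25, 0.5, 1, 1.5, 2, 2.5, 3 μM; triplicates, two outliers of 96 values excluded. Ki taken from the Cheng-Prusoff plot (IC50 vs substrate, Y-intercept), the Dixon plot (mean of line intersections), or the Cornish-Bowden plot.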

dengue virus type 2 [12] = assay: Competitive inhibition of DENV serotype 2 NS2B-NS3 protease expressed in Escherichia coli BL21 lambda (DE3) cells using Abz-Nle-Lys-Arg-Arg-Ser-3-(NO2)Tyr as substrate at 0.25 to 3 uM preincubated for 15 mins followed by substrate addition measured for 15 mins by Cornish-Bowden plot analysis; method in brief: as §4
dengue virus type 2 [13] = assay: Binding affinity to DENV serotype 2 NS2B-NS3 protease expressed in Escherichia coli BL21 lambda (DE3) cells at 0.5 to 48 uM by fluorescence quenching assay in presence of DENV protease inhibitor aprotinin; method in brief: as §3
[14] = Inhibition of DENV serotype 2 NS2B-NS3 protease expressed in Escherichia coli BL21 lambda (DE3) cells using Abz-Nle-Lys-Arg-Arg-Ser-3-(NO2)Tyr as substrate preincubated for 15 mins followed by substrate addition measured for 15 mins by Dixon plot analysis; design: species or system dengue virus type 2; method in brief: as §4

| inhibition [1] | pIC50 [2] | pIC50 (Genome polyprotein [3]) | inhibition [5] | SMILES | inhibition (dengue virus type 2 [7]) | also measured |
| --- | --- | --- | --- | --- | --- | --- |
| 99.6% | 5.98 | 6.12 | 6.9% | N=C(N)NCCC[C@H](NC(=O)c1ccc(/C=C2\SC(=O)N(CC3CCCCC3)C2=O)cc1)C(=O)N[C@@H](CCCCN)C(=O)N[C@H](C(N)=O)c1ccccc1 | 99.3% | pKi (Genome polyprotein [4]): 6.09; pKi (Genome polyprotein [6]): 5.89; inhibition [8]: Active |
| 98.8% | 6.07 | 6.00 | 10.1% | N=C(N)NCCC[C@H](NC(=O)c1ccc(/C=C2\SC(=O)N(CC3CCCC3)C2=O)cc1)C(=O)N[C@@H](CCCCN)C(=O)N[C@H](C(N)=O)c1ccccc1 | 100% | – |
| 107% | 6.13 | 5.90 | 6.6% | N=C(N)NCCC[C@H](NC(=O)c1ccc(/C=C2\SC(=O)N(CC34CC5CC(CC(C5)C3)C4)C2=O)cc1)C(=O)N[C@@H](CCCCN)C(=O)N[C@H](C(N)=O)c1ccccc1 | 102% | – |
| 105% | 6.07 | 5.56 | 10.4% | C#CCCCN1C(=O)S/C(=C\c2ccc(C(=O)N[C@@H](CCCNC(=N)N)C(=O)N[C@@H](CCCCN)C(=O)N[C@H](C(N)=O)c3ccccc3)cc2)C1=O | 103% | – |
| 95.4% | 6.05 | 5.75 | 7.3% | CC(C)CCN1C(=O)S/C(=C\c2ccc(C(=O)N[C@@H](CCCNC(=N)N)C(=O)N[C@@H](CCCCN)C(=O)N[C@H](C(N)=O)c3ccccc3)cc2)C1=O | 100% | – |
| 35% | – | – | – | O=C(O)c1ccc(/C=C2\SC(=O)N(CC3CCCCC3)C2=O)cc1 | 23% | inhibition (dengue virus type 2 [9]): inactive |
| 93.5% | 6.24 | 5.69 | 9.7% | CC(C)(C)CN1C(=O)S/C(=C\c2ccc(C(=O)N[C@@H](CCCNC(=N)N)C(=O)N[C@@H](CCCCN)C(=O)N[C@H](C(N)=O)c3ccccc3)cc2)C1=O | 101% | – |
| 95.3% | 6.21 | 5.77 | 4.7% | N=C(N)NCCC[C@H](NC(=O)c1ccc(/C=C2\SC(=O)N(C3CCC3)C2=O)cc1)C(=O)N[C@@H](CCCCN)C(=O)N[C@H](C(N)=O)c1ccccc1 | 100% | – |
| 92.8% | 6.04 | 5.60 | 38.9% | CCC(C)N1C(=O)S/C(=C\c2ccc(C(=O)N[C@@H](CCCNC(=N)N)C(=O)N[C@@H](CCCCN)C(=O)N[C@H](C(N)=O)c3ccccc3)cc2)C1=O (some centres undefined) | 102% | – |
| 32.4% | – | – | – | O=C(O)c1ccc(/C=C2\SC(=O)N(CC3CCCC3)C2=O)cc1 | 15.9% | inhibition (dengue virus type 2 [9]): inactive |
| 98.9% | 6.29 | 5.72 | 9.7% | CC(C)(C)CCN1C(=O)S/C(=C\c2ccc(C(=O)N[C@@H](CCCNC(=N)N)C(=O)N[C@@H](CCCCN)C(=O)N[C@H](C(N)=O)c3ccccc3)cc2)C1=O | 101% | – |
| 93.1% | 6.00 | 5.63 | 10.9% | C#CCN1C(=O)S/C(=C\c2ccc(C(=O)N[C@@H](CCCNC(=N)N)C(=O)N[C@@H](CCCCN)C(=O)N[C@H](C(N)=O)c3ccccc3)cc2)C1=O | 99.2% | – |
| 98% | 6.10 | 5.77 | 9.5% | N=C(N)NCCC[C@H](NC(=O)c1ccc(/C=C2\SC(=O)N(C3CCCCC3)C2=O)cc1)C(=O)N[C@@H](CCCCN)C(=O)N[C@H](C(N)=O)c1ccccc1 | 101% | – |
| 34.8% | – | – | – | CC(C)N1C(=O)S/C(=C\c2ccc(C(=O)O)cc2)C1=O | 16.3% | inhibition (dengue virus type 2 [9]): inactive |
| 20.8% | – | – | – | C#CCCN1C(=O)S/C(=C\c2ccc(C(=O)O)cc2)C1=O | inactive | inhibition (dengue virus type 2 [9]): inactive |
| 101% | 5.72 | 5.95 | 7.3% | N=C(N)NCCC[C@H](NC(=O)c1ccc(/C=C2\SC(=O)N(CCC3CCCCC3)C2=O)cc1)C(=O)N[C@@H](CCCCN)C(=O)N[C@H](C(N)=O)c1ccccc1 | 99.9% | – |
| 95% | 6.13 | 5.95 | 8% | CCC(CC)N1C(=O)S/C(=C\c2ccc(C(=O)N[C@@H](CCCNC(=N)N)C(=O)N[C@@H](CCCCN)C(=O)N[C@H](C(N)=O)c3ccccc3)cc2)C1=O | 99.3% | – |
| 101% | 6.08 | 5.68 | 11.5% | N=C(N)NCCC[C@H](NC(=O)c1ccc(/C=C2\SC(=O)N(C3CCCCCC3)C2=O)cc1)C(=O)N[C@@H](CCCCN)C(=O)N[C@H](C(N)=O)c1ccccc1 | 100% | – |
| inactive | – | – | – | O=C(O)c1ccc(/C=C2\SC(=O)N(CC34CC5CC(CC(C5)C3)C4)C2=O)cc1 | inactive | inhibition (dengue virus type 2 [9]): inactive |
| 95.9% | 6.11 | 5.86 | 8% | N=C(N)NCCC[C@H](NC(=O)c1ccc(/C=C2\SC(=O)N(CC3CCC3)C2=O)cc1)C(=O)N[C@@H](CCCCN)C(=O)N[C@H](C(N)=O)c1ccccc1 | 99.7% | – |
| 99.2% | 6.19 | 5.87 | 8.7% | CCC(CC)CN1C(=O)S/C(=C\c2ccc(C(=O)N[C@@H](CCCNC(=N)N)C(=O)N[C@@H](CCCCN)C(=O)N[C@H](C(N)=O)c3ccccc3)cc2)C1=O | 100% | – |
| 41.1% | – | – | – | CC(C)(C)CN1C(=O)S/C(=C\c2ccc(C(=O)O)cc2)C1=O | 13.1% | inhibition (dengue virus type 2 [9]): inactive |
| 94.4% | 6.33 | 5.44 | 8.5% | CC(C)N1C(=O)S/C(=C\c2ccc(C(=O)N[C@@H](CCCNC(=N)N)C(=O)N[C@@H](CCCCN)C(=O)N[C@H](C(N)=O)c3ccccc3)cc2)C1=O | 99.1% | – |
| 97.8% | 6.34 | 5.67 | 13% | C#CCCN1C(=O)S/C(=C\c2ccc(C(=O)N[C@@H](CCCNC(=N)N)C(=O)N[C@@H](CCCCN)C(=O)N[C@H](C(N)=O)c3ccccc3)cc2)C1=O | 99.9% | Activity (dengue virus type 2 [10]): Dose-dependent effect; pKi [11]: 6.40; inhibition (dengue virus type 2 [12]): Active; Activity (dengue virus type 2 [13]): inactive; pKi [14]: 7.00 |
| 90.7% | 6.00 | 5.20 | inactive | CC(C)CN1C(=O)S/C(=C\c2ccc(C(=O)N[C@@H](CCCNC(=N)N)C(=O)N[C@@H](CCCCN)C(=O)N[C@H](C(N)=O)c3ccccc3)cc2)C1=O | 99.6% | – |
| 40.7% | – | – | – | CCC(CC)N1C(=O)S/C(=C\c2ccc(C(=O)O)cc2)C1=O | 11.2% | inhibition (dengue virus type 2 [9]): inactive |
